Bioassay records from PubChem.
TRPC4 agonist = activators of mouse TRPC4 channel. HEK293 TRPC4beta/mu-opioid, Fluo4 calcium fluorescence; stronger effect = higher value. Q9QUQ5. B-score at 10 µM. AID 2237. 310,000 compounds, 0.49% hits;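 active = B-score above 5 SD of library B-scores, and initial fluorescence ratio not above library mean plus 5 SD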;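 note: positive B-score marks a calcium rise read as TRPC4 activation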
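Test system: HEK293 cells stably co-expressing mouse TRPC4beta and mu-opioid receptor | Schedule: Fluo4 dye loading 45 min at room temperature, 110 s recording | Measured by: Kinetic Fluo4 calcium fluorescence, 5 s baseline at 1 Hz | Evaluation: B score of integrated ratio | Controls: Buffer (low) and maximal DAMGO (high)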
TRPC4 inh = blocks the mouse TRPC4 cation channel; HEK293 TRPC4beta/mu-opioid, DAMGO-evoked Fluo4 calcium flux; stronger effect = lower value; AID 2247; B-score at 10 µM; 300,000 compounds, 0.39% hits;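 active = B-score over 3 SD under the library average, no early fluorescence shift, positive overall ratio signal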
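Assay system: Stable TRPC4beta/mu-opioid receptor HEK293 cells | Reagent: DAMGO in two steps, submaximal then maximal | Compound dosing: Single concentration per test compound | Signal: Fluo4 Ca2+ flux fluorescence | Evaluation: Per-well B score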
TRPC4 potent = allosteric potentiators of mouse TRPC4 channel; Q9QUQ5; AID 2227; HEK293 TRPC4beta/mu-opioid, DAMGO EC20, Fluo-4 Ca2+ flux; stronger effect = higher value; 310,000 compounds, 0.42% hits; B-score at 10 µM;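 active = B-score of calcium response area above 5 SD of library B-scores, with initial fluorescence ratio within 5 SD of library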
TRPC6 inh = mouse TRPC6 channel inhibition; Q61143; 310,000 compounds, 1.1% hits; B-score at 10 µM; HEK293-TRPC6, membrane potential dye, ACh-evoked depolarization; stronger effect = lower value;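 active = B-score under library mean minus 3 SD, initial fluorescence not abnormally high, positive integrated signal ratio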;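 note: B-score derived from integrated fluorescence ratio over the kinetic read; more negative B-score means stronger inhibition of depolarization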
Target sequence (Q61143 whole entry, looked up): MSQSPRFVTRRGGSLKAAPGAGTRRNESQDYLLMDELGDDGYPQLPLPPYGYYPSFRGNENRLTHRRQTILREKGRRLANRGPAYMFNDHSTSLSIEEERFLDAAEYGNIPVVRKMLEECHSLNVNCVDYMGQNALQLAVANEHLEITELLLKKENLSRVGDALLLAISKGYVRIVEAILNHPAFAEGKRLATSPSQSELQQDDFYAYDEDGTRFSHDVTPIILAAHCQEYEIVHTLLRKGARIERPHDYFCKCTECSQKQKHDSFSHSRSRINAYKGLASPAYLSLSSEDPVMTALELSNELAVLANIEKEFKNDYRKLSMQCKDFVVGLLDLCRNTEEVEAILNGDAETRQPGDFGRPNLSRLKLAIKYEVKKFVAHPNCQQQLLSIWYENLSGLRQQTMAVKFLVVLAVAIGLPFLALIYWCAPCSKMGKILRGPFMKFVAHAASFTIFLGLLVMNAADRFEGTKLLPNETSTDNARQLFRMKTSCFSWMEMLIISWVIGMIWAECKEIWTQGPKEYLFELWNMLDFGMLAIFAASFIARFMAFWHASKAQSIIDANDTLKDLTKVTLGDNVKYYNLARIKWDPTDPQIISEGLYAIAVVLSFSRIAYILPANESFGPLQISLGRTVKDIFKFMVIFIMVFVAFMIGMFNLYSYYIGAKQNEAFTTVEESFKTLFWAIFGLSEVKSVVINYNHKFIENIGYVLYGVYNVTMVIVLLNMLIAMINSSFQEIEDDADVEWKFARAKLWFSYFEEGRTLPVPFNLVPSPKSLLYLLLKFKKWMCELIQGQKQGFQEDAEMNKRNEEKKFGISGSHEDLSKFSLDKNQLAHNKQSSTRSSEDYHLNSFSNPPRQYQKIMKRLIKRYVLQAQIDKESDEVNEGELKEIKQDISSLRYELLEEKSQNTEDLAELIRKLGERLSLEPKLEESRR
TRPC6 act = activates the mouse TRPC6 cation channel. 310,000 compounds, 0.13% hits. HEK293-TRPC6 membrane potential dye fluorescence; stronger effect = higher value. B-score at 10 µM. Q61143;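 active = B-score of the integrated fluorescence ratio above library mean plus 3 SD, and starting fluorescence ratio within library mean plus 5 SD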;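 note: higher score means more depolarization so channel activation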
TRPC4 spec 2 = second selectivity test of TRPC6 inhibitors: effect on mouse TRPC4; shares compounds with TRPC6 inh; HEK293 TRPC4/MOR, membrane potential dye fluorescence; channel activated by saturating DAMGO dose; inhibition, % at 10 µM; 920 compounds, 42% hits; AID 2776;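 active = compounds whose fluorescence signal differed from control wells by over 3 SD, either direction, in both duplicate plates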
TRPC4 spec = tests whether TRPC6 inhibitors also affect mouse TRPC4 | shares compounds with TRPC6 inh | HEK293 TRPC4/mu-opioid, membrane potential fluorescence | activity change, negative = inhibition, % at 10 µM | 920 compounds, 61% hits;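 active = rise or fall in signal beyond 3 SD of buffer-only wells in both replicate plates, either sign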;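 note: integrated kinetic ratio of fluorescence range over baseline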
HEK293 MPD ctr 2-1 = parental HEK293 nonspecific activity of TRPC6 inhibitors, second screen; shares compounds with TRPC6 inh; 920 compounds, 31% hits; signal change vs control, % at 10 µM; parental HEK293 membrane potential dye fluorescence; maximal acetylcholine challenge after compound addition;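 active = membrane potential signal moving either way by over 3 SD of the maximum-effect control, in both duplicate plates, meaning non-specific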
HEK293 MPD ctr-1 = parental HEK293 nonspecific activity of TRPC6 inhibitors | shares compounds with TRPC6 inh | parental HEK293 membrane potential dye fluorescence | membrane potential signal change, % at 10 µM | 920 compounds, 60% hits | AID 2780;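 active = membrane potential signal shifting up or down by more than 3 SD of buffer-only wells, on both duplicate plates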
HEK293 MPD ctr-2 = counter-screen for TRPC6 modulators: effect in parental HEK293 cells; membrane potential signal change, % at 10 µM; 2,400 compounds, 51% hits; membrane potential dye fluorescence; AID 488924; shares compounds with TRPC6 inh;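 active = membrane potential signal moves up or down beyond 5 SD from buffer-only wells, on both duplicate plates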
HEK293 MPD ctr 2-2 = second counter-screen for TRPC6 modulators: effect in parental HEK293 cells | 2,400 compounds, 14% hits | shares compounds with TRPC6 inh | membrane potential dye fluorescence; after compound, maximal acetylcholine stimulation | inhibition, % at 10 µM;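 active = membrane potential signal drops by more than 5 SD from the mean control signal, in both duplicate plates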
TRPC4/MOR mod = selectivity of TRPC6 modulators against mouse TRPC4; shares compounds with TRPC6 inh; HEK293 TRPC4/mu-opioid, membrane potential fluorescence; AID 488927; 2,400 compounds, 69% hits; percent change from control (negative = decrease, positive = increase), % at 10 µM;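 active = membrane potential signal moved up or down beyond 5 SD of buffer control wells, in both duplicate plates, actives on both sides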
TRPC4 ctr inh 2 = mouse TRPC4 off-target activity of TRPC6 modulators, second screen; shares compounds with TRPC6 inh; HEK293 TRPC4/mu-opioid, membrane potential dye fluorescence; stimulated with maximal-effect DAMGO; inhibition, % at 10 µM; 2,400 compounds, 55% hits;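 active = drop in membrane potential signal beyond 5 SD of the control wells in both duplicate plates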;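 note: TRPC4 counter screen for TRPC6 hits run under conditions tuned for TRPC6 not TRPC4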
TRPC6 inh conf = confirmation of mouse TRPC6 inhibitors; HEK293-TRPC6, membrane potential dye, ACh-evoked depolarization; AID 488960; shares compounds with TRPC6 inh; 3,300 compounds, 43% hits; inhibition, % at 10 µM;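 active = fluorescence ratio falls more than 5 SD below the full-stimulation control mean, in both duplicate runs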;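 note: integrated fluorescence ratio of peak minus minimum over baseline after agonist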
TRPC6 act confirm = confirmation of mouse TRPC6 activators | activation, % at 10 µM | shares compounds with TRPC6 inh | AID 488961 | HEK293-TRPC6 membrane potential dye fluorescence, FDSS | 2,800 compounds, 11% hits;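 active = ratio signal rise beyond 5 SD above unstimulated control wells' mean, seen in both duplicate runs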
Each line names hits and unclear results; the compound was inactive in the other large screens (follow-up assays come after a bar, where shown). In the library only some 2.3% were active in any assay of this set; here they are far more common.

Cc1nn(C)cc1S(=O)(=O)N1CCCCC1C (stereo not given)	none
Cn1c(=O)c(C=Nc2ccccc2)c(O)c2ccccc21	none
Cc1cc(N2CCCC2)ccc1/C=C1\NC(=S)N(C)C1=O	TRPC4 agonist 70, TRPC6 act 52 | HEK293 MPD ctr-2 inactive | HEK293 MPD ctr 2-2 inactive | TRPC4/MOR mod 33% | TRPC4 ctr inh 2 inactive | TRPC6 inh conf inactive | TRPC6 act confirm 32%
CN1C=C/C(=C\c2cc[n+](C)c3ccccc23)c2ccccc21	TRPC6 inh -5.8 | HEK293 MPD ctr-2 -265% | HEK293 MPD ctr 2-2 inactive | TRPC4/MOR mod -27% | TRPC4 ctr inh 2 32% | TRPC6 inh conf inactive | TRPC6 act confirm inactive
O=C(NNC(=O)c1csc(N2CCOCC2)n1)c1cccnc1	none
COc1ccc2oc(=O)c(C(=O)C[n+]3cccc(C)c3)cc2c1	TRPC6 inh -8.36 | TRPC4 spec 2 inactive | TRPC4 spec -12.2% | HEK293 MPD ctr 2-1 inactive | HEK293 MPD ctr-1 -137.0% | TRPC6 inh conf inactive | TRPC6 act confirm inactive
N=c1c(C(=O)NCCc2ccccc2)cc2c(=O)n3ccccc3nc2n1CCCN1CCOCC1	none
CCOC(=O)C1=C(c2ccccc2)NC(=O)NC1c1ccc(O)c(OCC)c1 (stereo not given)	none
Clc1cccc(OCCCN2CCCC2)c1Cl	none
Cc1ccc(-c2nnc(SCC(=O)NNC(=O)COc3ccccc3C)n2C)cc1	TRPC6 inh -6.2 | HEK293 MPD ctr-2 inactive | HEK293 MPD ctr 2-2 inactive | TRPC4/MOR mod inactive | TRPC4 ctr inh 2 inactive | TRPC6 inh conf inactive | TRPC6 act confirm inactive
CC(C)c1ccccc1NC(=O)COC(=O)C1(C)CC1(Cl)Cl (stereo not given)	none
CCOC(=O)c1c(C)[nH]c(C)c1S(=O)(=O)N1CCOCC1	none
CCn1ccnc1CN(C)C(=O)c1cc(COc2ccccc2SC)on1	TRPC6 inh -7.48 | TRPC4 spec 2 inactive | TRPC4 spec 4.0% | HEK293 MPD ctr 2-1 inactive | HEK293 MPD ctr-1 7.0% | TRPC6 inh conf inactive
CC(C)CCOC(=O)C[N+](C)(C)CCOC1CC2CCC1(C)C2(C)C (stereo not given)	TRPC6 inh -5.7 | HEK293 MPD ctr-2 155% | HEK293 MPD ctr 2-2 inactive | TRPC4/MOR mod 34% | TRPC4 ctr inh 2 34% | TRPC6 inh conf 48%
Cc1cc(C)c(C#N)c(Nc2ccc3c(c2)OCCO3)n1	none
CC(C)(Oc1ccc(Cl)cc1)C(=O)NCC(c1cccs1)N1CCOCC1 (stereo not given)	none
COc1ccc(-c2nc3n(c2C)CCC3)cc1	TRPC6 inh -5.78 | HEK293 MPD ctr-2 -266.5% | HEK293 MPD ctr 2-2 inactive | TRPC4/MOR mod -35.5% | TRPC4 ctr inh 2 43.5% | TRPC6 inh conf inactive | TRPC6 act confirm inactive
CCOc1ccc(S(=O)(=O)Nc2cc(Cl)ccc2O)cc1	TRPC6 inh -5.3 | HEK293 MPD ctr-2 inactive | HEK293 MPD ctr 2-2 inactive | TRPC4/MOR mod -16% | TRPC4 ctr inh 2 inactive | TRPC6 inh conf inactive | TRPC6 act confirm inactive
COc1cc(-c2cc[n+](C)cc2)ccc1O	TRPC6 inh -6 | HEK293 MPD ctr-2 -329% | HEK293 MPD ctr 2-2 inactive | TRPC4/MOR mod -53% | TRPC4 ctr inh 2 inactive | TRPC6 inh conf inactive | TRPC6 act confirm inactive
O=C(Cn1nnc(-c2ccccc2)n1)c1ccccc1	none
Cc1cc(=O)[nH]c2c1c(C)nn2C1CCOC(C)(C)C1 (stereo not given)	none
CN1CCN(S(=O)(=O)c2ccc(-c3ccc(Cl)cc3)cc2)CC1	none
Cc1ccc(CSc2nnc(-c3cccs3)n2C)cc1	none
CC(C)NC(=O)c1cc2ccccc2o1	none
CCN(CC)CC(=O)Nc1ccc(-c2nc3cc(NC(=O)CN(CC)CC)ccc3o2)cc1	TRPC6 inh -8.7 | TRPC4 spec 2 72% | TRPC4 spec inactive | HEK293 MPD ctr 2-1 inactive | HEK293 MPD ctr-1 inactive | TRPC6 inh conf inactive
CCOC(=O)N1CCC(N(CCOC)C(=O)Nc2ccc(CC)cc2)CC1	none
COc1ccc(C(C)=O)cc1CSc1nnc2c(Cl)cc(Cl)cn12	TRPC6 inh -7 | HEK293 MPD ctr-2 -342% | HEK293 MPD ctr 2-2 65% | TRPC4/MOR mod -68% | TRPC4 ctr inh 2 72% | TRPC6 inh conf 64% | TRPC6 act confirm inactive
Cc1cc(C)n(-c2nc(SCCN(C)C)c3c4c(sc3n2)CCCC4)n1	TRPC4 agonist 95, TRPC6 inh -6.1 | HEK293 MPD ctr-2 inactive | HEK293 MPD ctr 2-2 inactive | TRPC4/MOR mod inactive | TRPC4 ctr inh 2 72% | TRPC6 inh conf 46% | TRPC6 act confirm inactive
CCN(CC)CCNC(=O)c1[nH]c2ccc(OCc3ccccc3)cc2c1C	TRPC6 inh -7.5 | HEK293 MPD ctr-2 inactive | HEK293 MPD ctr 2-2 inactive | TRPC4/MOR mod inactive | TRPC4 ctr inh 2 38% | TRPC6 inh conf 55%
